The text below walks through data of ChEMBL document CHEMBL1148741, “Synthesis and SAR investigations for novel melanin-concentrating hormone 1 receptor (MCH1) antagonists part 2: A hybrid strategy combining key fragments of HTS hits” (J Med Chem, 2007).

Data set [1] concerns the target T1, Melanin-concentrating hormone receptor 1 (Rattus norvegicus, UniProt P97639). Description: Antagonist activity at rat MCH1 receptor expressed in HEK293 cells by FLIPR calcium mobility assay. The data set is classed as functional, cell-based.
Data set [2] has as its target T1, Melanin-concentrating hormone receptor 1. The data set is described as follows: Displacement of [3H]T-226296 from rat recombinant MCH1 receptor. (In a radioligand displacement assay an active substance lowers the binding of a labelled ligand.)
Data set [3] has as its target D(2) dopamine receptor (Homo sapiens, UniProt P14416). The data set is described as follows: Displacement of [3H]spiperone from human recombinant dopamine D2 receptor.
For data set [4], the target named is T2, Alpha-1A adrenergic receptor (Homo sapiens, UniProt P35348).
T2 sequence (P35348 whole entry): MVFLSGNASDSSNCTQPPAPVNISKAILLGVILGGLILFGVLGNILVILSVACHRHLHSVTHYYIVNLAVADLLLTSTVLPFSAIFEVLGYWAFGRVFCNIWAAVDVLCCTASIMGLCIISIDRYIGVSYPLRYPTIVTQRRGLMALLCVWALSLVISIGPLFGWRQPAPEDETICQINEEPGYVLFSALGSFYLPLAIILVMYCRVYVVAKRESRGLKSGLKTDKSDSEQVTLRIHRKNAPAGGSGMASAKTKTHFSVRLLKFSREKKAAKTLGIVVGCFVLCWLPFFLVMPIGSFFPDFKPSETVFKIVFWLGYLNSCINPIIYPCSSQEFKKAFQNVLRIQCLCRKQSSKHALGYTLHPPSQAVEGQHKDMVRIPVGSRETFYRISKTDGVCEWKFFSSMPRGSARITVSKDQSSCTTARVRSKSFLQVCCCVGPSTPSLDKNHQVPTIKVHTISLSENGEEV
The data set is described as follows: Displacement of [125I]HEAT from human recombinant adrenergic alpha-1A receptor.

Data set [5] can be described thus: Drug level in brain at 10 mg/kg, po after 4 hrs. The arrangement: dose 10 mg/kg, route oral. The note with it: rat, read-out: Drug uptake. The format is ADME, organism-based. In short, it runs like this: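 Separate rat experiment: single 10 mg/kg oral dose, brain and plasma exposures measured 4 h after dosing (n = 2); brain level expressed in ng/g, also as brain/plasma ratio.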

The nature of data set [6]: Ratio of drug level in brain to plasma in rat at 10 mg/kg, po. The data set is classed as ADME, organism-based. Set-up: dose 10 mg/kg, route oral. Put shortly: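 Rats received a single oral dose in a study separate from the main PK study. Brain and plasma concentrations were measured 4 h after dosing (n = 2), and the ratio was taken as brain level over plasma level. The limit of quantitation was 2 ng/mL for plasma and 2 ng/g for brain.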

The subject of data set [7] is Rattus norvegicus. The data set is described as follows: Inhibition of MCH-stimulated water intake in rat at 2.5 mg/kg, po. The format is functional, organism-based. The arrangement: dose 2.5 mg/kg.
The subject of data set [8] is Rattus norvegicus. The data set is described as follows: Inhibition of MCH-stimulated water intake in rat at 10 mg/kg, po. The format is functional, organism-based. Set-up: dose 10 mg/kg.
Data set [9] is described as follows: Blood clearance in rat at 2 mg/kg, po and 1 mg/kg iv. The format is ADME, organism-based. The note with it: whole blood.
Data set [10] in a line: Bioavailability in rat at 2 mg/kg, po and 1 mg/kg iv. The data set is classed as ADME, organism-based. The note with it: in vivo.
Data set [11] concerns Rattus norvegicus. The data set is described as follows: Inhibition of MCH-stimulated water intake in rat at 1 mg/kg, po. The format is functional, organism-based. The arrangement: dose 1 mg/kg.
Data set [12] in a line: Volume of distribution at steady state in rat. The data set is classed as ADME, organism-based. The note with it: in vivo, read-out: Vss.
A short description of data set [13]: Plasma clearance in rat at 2 mg/kg, po and 1 mg/kg iv. The format is ADME, organism-based.
Data set [14] deals with Rattus norvegicus. The data set is described as follows: Anxiolytic activity in rat assessed as social interaction time at 0.3 mg/kg, po after 1 hr relative to control.
Data set [15] in a line: Half life in rat at 2 mg/kg, po and 1 mg/kg iv. The format is ADME, organism-based. The note with it: in vivo.

Active and inactive are the calls of the source. No cut-off for these calls is given here.

D(2) dopamine receptor, sequence (P14416 whole entry): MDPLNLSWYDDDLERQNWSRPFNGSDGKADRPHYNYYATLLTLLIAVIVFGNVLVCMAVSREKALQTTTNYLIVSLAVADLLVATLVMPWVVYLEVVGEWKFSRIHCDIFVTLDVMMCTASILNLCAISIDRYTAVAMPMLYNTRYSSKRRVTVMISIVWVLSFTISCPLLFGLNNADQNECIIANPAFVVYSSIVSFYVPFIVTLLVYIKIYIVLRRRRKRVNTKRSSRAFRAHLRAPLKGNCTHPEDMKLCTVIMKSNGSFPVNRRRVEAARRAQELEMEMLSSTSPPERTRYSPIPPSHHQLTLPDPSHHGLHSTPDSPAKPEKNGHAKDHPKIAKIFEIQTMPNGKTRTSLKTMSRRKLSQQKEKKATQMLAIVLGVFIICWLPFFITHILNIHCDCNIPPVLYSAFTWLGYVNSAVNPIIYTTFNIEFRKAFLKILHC
T1 sequence (P97639 whole entry): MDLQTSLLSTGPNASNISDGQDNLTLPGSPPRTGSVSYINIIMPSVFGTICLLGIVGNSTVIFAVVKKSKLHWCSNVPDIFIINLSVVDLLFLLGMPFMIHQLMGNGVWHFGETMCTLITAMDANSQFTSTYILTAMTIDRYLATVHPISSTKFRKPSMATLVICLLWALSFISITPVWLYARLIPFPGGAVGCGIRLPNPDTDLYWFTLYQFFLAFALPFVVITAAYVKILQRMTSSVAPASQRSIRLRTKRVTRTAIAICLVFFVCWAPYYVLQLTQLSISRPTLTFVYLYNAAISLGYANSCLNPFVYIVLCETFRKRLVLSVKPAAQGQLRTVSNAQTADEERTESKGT

As to `CC(C)C(=O)Nc1cccc(C2CCN(Cc3ccc(Oc4ccccc4)cc3)CC2)c1`, in data set [1], the IC50 is 320 nM. Besides, the Ki worked out at 10 nM in data set [2] and 120 nM in data set [3].
In the case of `O=C(CCCN1CCC(c2cccc(NC(=O)C3CCCCC3)c2)CC1)c1ccc(Cl)cc1`, the Ki in [2] turned out to be 200 nM.
As to `CC(C)C(=O)Nc1cccc(C2CCN(Cc3ccc(Oc4ccc(Cl)c(Cl)c4)cc3)CC2)c1`, the IC50 in [1] is 710 nM. The results for the Ki in data set [2], in data set [3] and in data set [4] were 8.2 nM, 2900 nM and 34000 nM, respectively.
As for `CC(C)C(=O)Nc1cccc(C2CCN(Cc3cccc(Oc4ccc(Cl)c(Cl)c4)c3)CC2)c1`, the IC50 in data set [1] was 2600 nM. Also, in data set [2], the Ki came to 18 nM.
Turning to `CC(=O)Nc1cccc(C2CCN(CCCC(=O)c3ccc(Cl)cc3)CC2)c1`, the IC50 in [1] came to 570 nM. In addition, the inhibition constant Ki came to 70 nM in data set [2] and 1400 nM in data set [3].
With `CC(=O)Nc1cccc(C2CCN(CCCC(=O)c3ccc(C)c(C)c3)CC2)c1`, the IC50 in data set [1] worked out at 1300 nM. Besides, the Ki in data set [2] turned out to be 100 nM.
On the same counts, the results for `CC(=O)Nc1cccc(C2CCN(CCCC(=O)c3ccccc3)CC2)c1` are 2700 nM and 350 nM.
On to `CC(C)C(=O)Nc1cccc(C2CCN(CCCC(=O)c3ccc(Cl)cc3)CC2)c1`, for which, in data set [1], the IC50 turned out to be 72 nM. Further, the inhibition constant (Ki) in data set [2] was found to be 5 nM; in data set [3] it was 610 nM.
For `COc1ccc(Oc2ccc(CN3CCC(c4cccc(NC(=O)C(C)C)c4)CC3)cc2)cc1`, the IC50 in data set [1] was 720 nM. Moreover, in [3], the Ki came out at 1400 nM.
`CC(C)C(=O)Nc1cccc(C2CCN(Cc3cccc(Oc4ccc(Cl)cc4)c3)CC2)c1`: the IC50 in data set [1] amounted to 2000 nM. Also, the Ki in data set [2] came to 23 nM.
`CC(C)C(=O)Nc1cccc(C2CCN(Cc3cccc(Oc4ccc(C(C)(C)C)cc4)c3)CC2)c1`: the Ki in data set [2] worked out at 540 nM.
As to `CC(=O)Nc1cccc(C2CCN(CCCC(=O)c3ccc(C)cc3)CC2)c1`, the IC50 in data set [1] was found to be 2400 nM.
Turning to `COCC1=C(C(=O)OC)[C@H](c2ccc(F)c(F)c2)N(C(=O)NCCCN2CCC(c3cccc(NC(C)=O)c3)CC2)C(=O)N1` [SNAP-7941], the Ki was found to be 2800 nM in data set [3] and 40 nM in data set [4].
On to `CC(C)C(=O)Nc1cccc(C2CCN(Cc3ccc(Oc4ccc(Cl)cc4)cc3)CC2)c1`, for which the half-inhibitory concentration (IC50) in data set [1] came out at 350 nM. Also, the results for the Ki in data set [2] and in data set [3] were 5.3 nM and 110 nM, respectively.
With `COc1ccc(Oc2cccc(CN3CCC(c4cccc(NC(=O)C(C)C)c4)CC3)c2)cc1`, in [3], the Ki turned out to be 1000 nM.
Turning to `Cc1ccc(NC(=O)C(C)C)cc1C1CCN(Cc2ccc(Oc3ccc(F)c(F)c3)cc2)CC1`, the concentration at 4 h in data set [5] amounted to 184 ng/g. Also, the Kp in data set [6] was 2.3. Besides, the result in data set [7], in [8] and in data set [11] was Active. For the same compound, the IC50 in data set [1] turned out to be 230 nM. For the same compound, the values for the clearance in [9] and in data set [13] were 55 mL/min/kg and 70 mL/min/kg, respectively. Also, the bioavailability in data set [10] was 59%. Besides, the Vd in data set [12] was determined as 29 L/kg. The Time in data set [14] is listed as 81 s. In [15], the half-life was 5.2 h. Further, the Ki in data set [3] turned out to be 7400 nM; in data set [4], 180 nM.
On to `CC(C)C(=O)Nc1cccc(C2CCN(Cc3cccc(Oc4cccc(C(F)(F)F)c4)c3)CC2)c1`, for which the IC50 in data set [1] turned out to be 5400 nM.
Turning to `Cc1ccc(C2CCN(Cc3ccc(Oc4ccc(F)c(F)c4)cc3)CC2)cc1NC(=O)C(C)C`, in [1], the IC50 amounted to 360 nM. Moreover, the Ki in data set [2] is 27 nM; in [3], 400 nM; in data set [4], 1010 nM.
Take `CC(C)C(=O)Nc1cccc(C2CCN(Cc3cccc(Oc4cc(Cl)cc(Cl)c4)c3)CC2)c1`: the IC50 in [1] is 1400 nM. In data set [2], the Ki worked out at 140 nM.
Consider `Cc1ccc(Oc2cccc(CN3CCC(c4cccc(NC(=O)C(C)C)c4)CC3)c2)cc1`, for which the Ki in [3] was found to be 1300 nM.
Turning to `CC(=O)Nc1cccc(C2CCN(CCCC(=O)c3ccc(Oc4ccccc4)cc3)CC2)c1`, the IC50 in [1] was over 10000 nM. Also, the Ki in [2] turned out to be 490 nM.
With `O=C(Cc1ccccc1)Nc1cccc(C2CCN(CCCC(=O)c3ccc(Cl)cc3)CC2)c1`, the Ki in [3] was determined as 780 nM.
For `O=C(CCCN1CCC(O)(c2ccc(Cl)cc2)CC1)c1ccc(Cl)cc1` [CHLOROHALOPERIDOL], the Ki was determined as 350 nM in data set [2], 190 nM in data set [3] and 150 nM in data set [4].
Turning to `CC(C)C(=O)Nc1cccc(C2CCN(Cc3ccc(Oc4ccc(F)c(F)c4)cc3)CC2)c1`, the inhibitory constant (Ki) in data set [3] came to 470 nM; in data set [4] it was 200 nM.

The term IC50 denotes the concentration that inhibits the measured activity by half. One may read the Ki as the dissociation constant of the complex between target and ligand, obtained from inhibition or displacement. Usually Kp stands for tissue or fluid exposure divided by exposure in the circulation. What is called bioavailability is dose-corrected exposure relative to a reference, in per cent. Low readings indicate poor availability, high ones good availability. What is called half-life is how long it takes for the measured level to halve. A higher half-life goes with slow decline.
